# Results from ChEMBL document CHEMBL4513216, “Probing the Open Global Health Chemical Diversity Library for Multistage-Active Starting Points for Next-Generation Antimalarials” (ACS Infect Dis, 2020).
# Assay: Toxicity liver stage against HepG2, at 10uM
# Assay type: cell-based
# Parameters: test concentration 10 uM, cell line HepG2-A16-CD81EGFP
# Details: human, HepG2-A16-CD81EGFP cells; read-out: INHIBITION
# Method in brief: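 Uninfected HepG2-A16-CD81EGFP cells, 3 × 10^3 per well, 1536-well, plated on prespotted compound at 10 μM final, parasite-free screening media added to match infected plates; puromycin 10 μM positive, DMSO 0.5% negative; run in parallel with 48 h PbLuc assay at 37 °C, 5% CO2; viability by CellTiter-Glo luminescence, normalized to controls.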
row,SMILES,cytotoxicity at 10 µM
1,CC(C)Cc1nc(OCC(N)=O)c(C#N)c2c1CCCC2,-9.53%
2,COc1ccc(-c2csc3c2c(N)nc(=O)n3CCN(C)C)cc1,-49.9%
3,Cn1cccc1C(=O)N1CC[C@@H]2[C@@H]1CC(=O)N2CC1CCOCC1,-2.82%
4,CC(C)Nc1nc2c(c(N(C)C)n1)CCN(C(=O)c1cc[nH]n1)CC2,6.59%
5,CSc1nc2ncc3c(=O)n(CCN4CCCCC4)ccc3n2n1,5.23%
6,Cc1ccc(N2CCN(C(=O)COc3nccc(C)n3)CC2)nn1,-25.1%
7,CN(C)C(=O)C1CCCN(C(=O)c2ccccc2-n2cc(CN)cn2)C1 (centres undefined),11.6%
8,Cc1cc(CCC(=O)O)nc(C2CCCN2c2ccnc(C)n2)n1 (centres undefined),-8.12%
9,Cc1cc(CN(C)Cc2ncc(-c3ccccc3)o2)no1,-13.8%
10,CCOCCNC(=O)c1cnc(Sc2nccn2C)c(Cl)c1,-44.6%
11,CCN(C)S(=O)(=O)N1CCC(C(O)c2ccc(F)cc2)CC1 (centres undefined),-22%
12,O=S(=O)(c1ccc(Cl)s1)N1CCCC(c2ncc[nH]2)C1 (centres undefined),6.68%
13,O=C1CCCN1CCCN1CCCCC1Cn1cncn1 (centres undefined),-0.358%
14,COc1ccc(-c2nc(CCNC(=O)NC3CCC(O)CC3)co2)cc1 (centres undefined),7.66%
15,CC(C)COc1cncc(N2CCCN(c3ncccn3)CC2)n1,-2.38%
16,COCc1cc(N(C)Cc2ncnn2C)nc(C(C)(C)C)n1,6.39%
17,COc1ccc2c(c1)CCCN2C(=O)CN1CCOC(C)C1 (centres undefined),2.59%
18,COCC(=O)N1CCN(C(=O)C2(c3ccc(C)c(OC)c3)CC2)CC1,-8.19%
19,CNS(=O)(=O)c1cccc(C(C)NCc2cccc(O)c2)c1 (centres undefined),1.14%
20,O=C(NCc1nnc2n1CCC2)N(Cc1ccc(F)cc1)C1CC1,-5.31%
21,CCOc1cc(C)nc(N2CCN(Cc3nccn3CC)CC2)n1,-3.81%
22,CSCC(CCO)NC(=O)Nc1cc(F)ccc1C (centres undefined),-1.8%

row,SMILES,cytotoxicity at 10 µM
1,COc1cc(OC)cc(C2(O)CCN(Cc3ncc(C)o3)CC2)c1,17%
2,CCNc1ncc(C(=O)Nc2nnc(N3CCCCC3)[nH]2)s1,-12.4%
3,CN(Cc1ccc(C#N)cc1)Cn1nccc1-c1cccnc1,8.4%
4,CCN(C)S(=O)(=O)NCC1(c2ccccc2Br)CC1,1.22%
5,Cn1cc(N2CCCC(SCc3nc(C4CC4)no3)C2=O)cn1 (centres undefined),21.8%
6,Cc1cccc(N2N=C(C(=O)NC(C)Cn3cccn3)CCC2=O)c1 (centres undefined),0.479%
7,CCN1CCC(NC(=O)Cc2csc(C(C)(C)C)n2)CC1,-16.3%
8,CC(C)c1nnc(NC(=O)Cc2ccc(F)cc2)[nH]1,-8%
9,NC(=O)[C@@H]1Cc2ccccc2CN1S(=O)(=O)N1CCCCC1,3.33%
10,Cn1cnnc1C1CCN(C(=O)c2cc(-c3ccccc3)on2)CC1,3.77%
11,Cc1noc(CS(=O)(=O)C(C)C(=O)N(C)c2ccccc2)n1 (centres undefined),9.26%
12,CC(OCC1CC1)C(=O)Nc1ncccc1I (centres undefined),12.1%
13,CN(C(=O)Cn1nnnc1C(C)(C)C)c1ccccc1,-48.4%
14,CN(C)C(C(=O)Nc1nccs1)c1c(F)cccc1Cl (centres undefined),-44.4%
15,CCN(Cc1noc(CC(C)C)n1)Cc1ccccc1Cl,-50.6%
16,CC(C)Nc1ncnc2c1CCN(C(=O)NCc1cccc(F)c1)CC2,-110%
17,CC(=O)N1CCO[C@@H]2CN(S(=O)(=O)C3CC3)C[C@@H]2C1,-104%
18,CCN(C(=O)c1ccc2nnc(C3CCN(C(C)=O)C3)n2c1)C(C)C (centres undefined),-107%
19,CC(=O)N1CCC(c2nnc3ccc(C(=O)NCC(C)C)cn23)C1 (centres undefined),-108%
20,COc1nn(C)c2c1CCCN(C(=O)c1cscn1)C2,-97.2%
21,O=C(Cc1ccccc1)N1CCC2(CC1)CN(c1ncccn1)CCO2,-72.3%
22,COCC(=O)N1C[C@H]2CN(Cc3cccc(F)c3)C(=O)[C@H]2C1,-83.5%

row,SMILES,cytotoxicity at 10 µM
1,CC(=O)N1CCC2(CCN(C(=O)c3ccc(Cl)c(C(F)(F)F)c3)C2)C1 (centres undefined),-85.8%
2,COCCC(=O)N1CCn2c(COCC3CC3)cnc2C1C (centres undefined),4.17%
3,O=C(CO)N1CCc2onc(Cn3cccn3)c2C1,0.436%
4,COc1ccc(CCN2C(=O)O[C@@H]3CN(C)C[C@@H]32)cc1,-2%
5,CN(C)CCNC(=O)CCC1CCN(C(=O)c2ccc(Cl)cc2O)CC1,-11.7%
6,Cc1ccc(-c2nc(CN3C[C@@H](C)NC[C@@H]3C)c(C)o2)s1,-11.7%
7,Cc1cc(N2CCN(Cc3ccsc3)C(CCO)C2)nc(N)n1 (centres undefined),-7.3%
8,COCCn1cncc1CN1CCC(C(C)=O)(c2ccccc2)CC1,1.92%
9,CCn1cnnc1CN(C)Cc1nc(-c2cc(OC)ccc2F)oc1C,-1.32%
10,Cc1ccc(OCC2CCCN(CC3CCOCC3)C2)cc1 (centres undefined),16.1%
11,CC(=O)c1ccc(N2CCCC(CO)(Cc3ccccc3F)C2)nc1 (centres undefined),8.59%
12,COc1ccc(C(=O)C2CCCN(c3nccc(N)n3)C2)c(C)c1 (centres undefined),5.67%
13,O=C(CCN1CCCO1)NC1CCCN(CC2CCCCC2)C1 (centres undefined),7.3%
14,CC1(c2ccccc2)CCCN(Cc2cncn2C2CC2)C1 (centres undefined),-1.06%
15,NC(=O)COc1ccc(CN2CCC(O)(CN3CCCCC3)C2)cc1Cl (centres undefined),-1.73%
16,COc1ccc(Oc2ncccc2C(N)=O)cc1CN1CCCC1,0.0453%
17,NCCc1cccc(CN2CCN(c3cccc(Cl)c3)C(=O)C2)c1,-5.29%
18,C1CCC(CNC2CCSCC2)(N2CCOCC2)CC1,-14.5%
19,CC(Nc1nccc(CCC(F)(F)F)n1)c1nc(-c2ccncc2)no1 (centres undefined),4.74%
20,CCc1nc(C)sc1CNC1CCN(Cc2ccccc2)C1 (centres undefined),-31.7%
21,Cc1cc2nc(C(C)C)cc(NC(C)c3nncn3C3CCCC3)n2n1 (centres undefined),8.91%
22,Cc1ccc(C(C(=O)N(C)CCc2cn[nH]c2)N(C)C)cc1 (centres undefined),0.0341%

row,SMILES,cytotoxicity at 10 µM
1,CCCn1ccnc1-c1nccn1CCn1cnnc1,-3.53%
2,c1cnc(N2CCN(CCn3ccnc3-c3ccncc3)CC2)nc1,-3.25%
3,Cc1ccc(CN(C)c2nccc(-c3cn(C)nc3C)n2)o1,4.17%
4,CC(C)CN1CCCC1c1ccc(C(=O)Nc2ccc3[nH]nnc3c2)s1 (centres undefined),19.1%
5,COC(=O)CC1C(=O)NCCN1c1nc2c(s1)c(C)nn2C (centres undefined),-7.36%
6,Cc1ccnn1CC(=O)N(C)Cc1cnn(-c2ccccc2)c1,9%
7,Cc1nc(N2CCC(O)(c3ccc(F)cc3)CC2)c2c(C)nn(C)c2n1,-0.503%
8,CN(C)c1nc2c(c(=O)[nH]1)CCN(C(=O)c1c[nH]c(=O)c(Cl)c1)C2,6.32%
9,CSc1ccc(CN(C(=O)c2cc(C)[nH]c(=O)c2)C2CC2)cc1,-49.5%
10,CCCN1CCN(Cc2cc(Cl)cc(Cl)c2)[C@H]2CS(=O)(=O)C[C@H]21,-2.45%
11,COCCN(C)C[C@H]1C[C@H](CO)CN(C(=O)c2ccc(=O)n(C)c2)C1,-1.06%
12,O=C(NCc1cc2ccccc2s1)c1cc(CN2CCCC(O)C2)on1 (centres undefined),-40%
13,O[C@@H]1CN(c2noc(C3CC3)n2)CC[C@H]1c1ccc2ccccc2c1,5.11%
14,COc1ccc(-c2ccccc2CCN)c(OC)c1OC,2.79%
15,COCCCNCc1cc(O)c2cc(C)cc(C)c2n1,-6.31%
16,CC1CNC(=O)CCN1Cc1cc(O)c2cccc(F)c2n1 (centres undefined),-4.5%
17,Cc1cnn(C2CN(Cc3nc(-c4ccccn4)no3)C2)c1,3.24%
18,CCc1nnc2n1CCN(Cc1cccc3c1OCCO3)C2,-7.42%
19,COc1cccc(C(NCc2ccc(SC)cc2)c2nccn2C)c1 (centres undefined),-5.54%
20,O=C(CC1C=CCC1)Nc1ncn(CC(=O)N2CCCCCC2)n1 (centres undefined),-3.72%
21,CC(c1nc(C2CC2)no1)N1CCN(Cc2noc(C3CC3)n2)CC1 (centres undefined),4.63%
22,Cn1cnnc1C1CCCN(C(=O)NCc2cc[nH]n2)C1 (centres undefined),-6.73%

row,SMILES,cytotoxicity at 10 µM
1,O=C1COc2cc(C(=O)NS(=O)(=O)c3ccccc3F)ccc2N1,-4.79%
2,Cc1cnn(CCNCc2ccccc2C#N)c1,-9.14%
3,CC(O)CN1CCN(C(=O)c2ccc(N(C)C)nn2)CC1 (centres undefined),-13.4%
4,O=C(c1ccc(Cl)o1)N1CCCN(Cc2cscn2)CC1,-1.08%
5,Cc1cccc(CNc2cc(C3CCCNC3)ccn2)n1 (centres undefined),3.81%
6,CCn1c(CN2CCCC(O)(c3ccc(F)cc3)CC2)cnc1SC (centres undefined),-0.466%
7,COc1ccc(F)c(CN2CCC(c3cc(O)nc(C)n3)C2)c1 (centres undefined),5.61%
8,Cc1noc(C)c1CN1C[C@@H]2COC[C@H](C(=O)N3CCCCO3)[C@@H]2C1,-1.98%
9,c1ccc(COC[C@H]2CC[C@H]3[C@H](CCN3Cc3ccccn3)O2)nc1,-84.7%
10,Fc1cccc(N2C[C@H]3CCN(c4cccnc4)C[C@H]3C2)c1,15.4%
11,O=C(NCc1cnc2n1CCN(CC1CCOCC1)C2)c1ccno1,-101%
12,CCC1=N[C@@]2(CC[C@@H]3CN(Cc4ccc(Cl)cc4)C[C@@H]32)C(=O)N1C,1.98%
13,CNC(=O)[C@H]1C[C@@H]2CN(S(=O)(=O)c3cccc(C)c3)C[C@@H]2N1C,1.59%
14,CN(C)c1nc(N2CCCC2)nc2c1CCN(Cc1nccn1C)CC2,-97.2%
15,OC1(Cn2ccc3ncccc32)CCN(Cc2ccccn2)CC1,5.33%
16,O=C(Cc1ccc(F)cc1)N1CCn2cc(Cn3cccn3)nc2C1,4.58%
17,O=C([C@H]1C[C@H]2OCC[C@H]2N(CC2CCOCC2)C1)N1CCCCO1,-73.9%
18,Cc1ccc(CN2CCC3(CC2)C(c2ccccc2)CC(=O)N3C)o1 (centres undefined),-101%
19,CCOC(=O)N1CCc2ccccc2C12CCNCC2,1.15%
20,CN(Cc1cccnc1)C1CC2(CCN(Cc3ccccn3)CC2)C1,-84%
21,COc1ccc2c(c1)sc(=NC(=O)CSCC(=O)Nc1nccs1)n2C,-8.36%
